This is an account of results in ChEMBL document CHEMBL4376840, “Application of Fluorine- and Nitrogen-Walk Approaches: Defining the Structural and Functional Diversity of 2-Phenylindole Class of Cannabinoid 1 Receptor Positive Allosteric Modulators” (J Med Chem, 2020).

Data set [1] deals with Cannabinoid receptor 1 (Rattus norvegicus) (UniProt P20272). The data set is described as follows: Positive allosteric modulatory activity at N-terminal GFP-tagged rat CB1R receptor expressed in HEK293 cells assessed as leftward shift in CP55940 dependent concentration response curve for inhibition of forskolin-induced cAMP accumulation after 30 mins by TR-FRET assay. Format: functional, cell-based.

Data set [2] concerns the target T1, Cannabinoid receptor 1 (Homo sapiens, UniProt P21554). The data set is described as follows: Allosteric agonist activity at human CB1R expressed in CHO-K1 cells assessed as inhibition of forskolin-induced cAMP accumulation by measuring cAMP accumulation at minimal level at higher concentrations after 90 mins by hit-hunter cAMP assay relative to forskolin. The class given is functional, cell-based. The method in brief:
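HitHunter CHO-K1 hCB1R cells (20,000/well) were held overnight in Opti-MEM with 1% FBS. They were then co-treated at 37°C with 10 μM forskolin plus compound alone (0.10 nM – 10 μM) for 90 min. Chemiluminescent cAMP detection followed (two 60-min room-temperature steps). Data as % forskolin, variable-slope 4-parameter fit; Emin is the lower plateau. n ≥ 6, triplicate.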

Data set [3] deals with T1, Cannabinoid receptor 1. The data set is described as follows: Positive allosteric modulatory activity at human CB1R expressed in CHO-K1 cells assessed as maximal increase in CP55940-induced beta arrestin2 recruitment after 90 mins in presence of 100 nM CP55940 by pathhunter beta-arrestin assay relative to CP55940. The class given is cell-based.
Data set [4] addresses Cannabinoid receptor 1 (Rattus norvegicus) (UniProt P20272). The data set is described as follows: Positive allosteric modulatory activity at N-terminal GFP-tagged rat CB1R receptor expressed in HEK293 cells assessed as downward shift in CP55940 dependent concentration response curve for inhibition of forskolin-induced cAMP accumulation after 30 mins by TR-FRET assay. Format: functional, cell-based.

In data set [5] the target is T1, Cannabinoid receptor 1. Description: Agonist activity at human CB1 receptor expressed in CHO cell membranes assessed as increase in G-protein coupling by measuring [35S]GTPgammaS binding after 90 mins in presence of [35S]GTPgammaS by liquid scintillation analysis relative to control. The class given is functional. In short, it runs like this:
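[35S]GTPγS binding to G protein in membranes from CHO cells stably expressing human CB1R, with test compound given alone. Data fit to a variable-slope 4-parameter nonlinear regression. n = 4–6 independent experiments in duplicate.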

Data set [6] concerns the target T1, Cannabinoid receptor 1. Description: Positive allosteric modulatory activity at human CB1R expressed in CHO-K1 cells assessed as increase in CP55940-induced inhibition of forskolin-induced cAMP accumulation by measuring cAMP accumulation at minimal level at higher concentration after 90 mins in presence of 100 nM CP55940 by hit-hunter cAMP assay relative to forskolin. The class given is functional, cell-based. In short, it runs like this:
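Uses the HitHunter CHO-K1 hCB1R cAMP set-up above. […] Data normalized to % forskolin, 4-parameter fit. n ≥ 6, triplicate.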

For data set [7], the target named is T1, Cannabinoid receptor 1. The data set is described as follows: Positive allosteric modulatory activity at human CB1R expressed in CHO-K1 cells assessed as increase in CP55940-induced beta-arrestin2 recruitment after 90 mins in presence of CP55940 at EC20 concentration by pathhunter beta-arrestin assay relative to control. Format: cell-based. The method in brief: (§1)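 Read-out was chemiluminescent β-arrestin2 recruitment, fit with a 4-parameter regression. n = 1–3 independent experiments in duplicate.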

Data set [8] addresses T1, Cannabinoid receptor 1. The data set is described as follows: Allosteric agonist activity at human CB1R expressed in CHO-K1 cells assessed as increase in beta arrestin2 recruitment after 90 mins by pathhunter beta-arrestin assay relative to CP55940. The class given is cell-based. In short, it runs like this:
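PathHunter CHO-K1 hCB1R cells (20,000/well) were held overnight in Opti-MEM with 1% FBS. Compound alone (0.10 nM – 10 μM) was given at 37°C for 90 min, then detection solution for 60 min at room temperature and chemiluminescence was read.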

Data set [9] has as its target Cannabinoid receptor 1 (Rattus norvegicus) (UniProt P20272). Description: Allosteric agonist activity at N-terminal GFP-tagged rat CB1R expressed in HEK293 cells assessed as inhibition of forskolin-induced cAMP production by measuring cAMP accumulation at minimal level at higher concentrations after 30 min by TR-FRET assay relative to forskolin. Format: functional, cell-based. The method in brief:
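HEK293 cells stably expressing N-terminal GFP-tagged rat CB1R were trypsin-EDTA dissociated and resuspended in HBSS with 0.1% BSA and 0.5mM IBMX at 500 cells/well. Cells got 5μM forskolin plus compound (1 pM – 10 μM) alone for 30 min. 4-parameter fit; Emin is the lower plateau. n ≥ 3, triplicate.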

In data set [10] the target is T1, Cannabinoid receptor 1. Description: Positive allosteric modulatory activity at human CB1R expressed in CHO-K1 cells assessed as increase in CP55940-induced inhibition of forskolin-stimulated cAMP production after 30 mins in presence of CP55940 at EC20 concentration by hit-hunter cAMP assay. The class given is functional, cell-based. The method in brief:
(§2)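 Read-out was chemiluminescent cAMP detection, fit with a variable-slope 4-parameter regression. n = 1–3 independent experiments in duplicate.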

Data set [11] addresses T1, Cannabinoid receptor 1. Description: Positive allosteric modulatory activity at human CB1R expressed in CHO-K1 cells assessed as increase in CP55940-induced inhibition of forskolin-stimulated cAMP production after 30 mins in presence of CP55940 at EC20 concentration by hit-hunter cAMP assay relative to control. The class given is functional, cell-based. In short, it runs like this: as §2

For data set [12] the following is noted: buffer, pH 7.4, 24 h.
Data set [13] addresses T1, Cannabinoid receptor 1. Description: Positive allosteric modulatory activity at human CB1R expressed in CHO-K1 cells assessed as increase in CP55940-induced beta-arrestin2 recruitment after 90 mins in presence of CP55940 at EC20 concentration by pathhunter beta-arrestin assay. Format: cell-based. The method in brief: as §1
A short description of data set [14]: Toxicity in C57BL/6 mouse assessed as effect on hypothermia at 0.1 to 10 mg/kg, ip after 15 mins by thermometric method. The class given is organism-based. The conditions noted are these: in vivo. In short, it runs like this:
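Male C57BL/6 mice were given 0.1 – 10 mg/kg compound or vehicle (1:1:18 ethanol:cremaphor:saline). Body temperature was measured at 15 min and expressed relative to vehicle (100%). n = 5–6.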

The subject of data set [15] is Mus musculus. The data set is described as follows: Antinociceptive activity in C57BL/6 mouse at 3 to 10 mg/kg, ip after 20 mins post treatment by warm water tail-flick assay. The class given is functional, organism-based.
For data set [16] the following is noted: human, microsomes, 1 µM.
Data set [17] deals with Mus musculus. The data set is described as follows: Potentiation of […] WIN55212-2-induced reduction in intraocular pressure in ocular normotensive C57BL/6J mouse assessed as change in IOP at 0.2% administered topically to eye measured after 12 hrs by tonometry. The class given is functional.
A short description of data set [18]: Half life in rat liver microsomes at 1 uM up to 45 mins in presence of NADPH by LC-MS/MS analysis.
For data set [19] the following is noted: rat, microsomes, 1 µM.
Data set [20] in a line: Half life in human liver microsomes at 1 uM up to 45 mins in presence of NADPH by LC-MS/MS analysis.
The test system of data set [21] is Mus musculus. The data set is described as follows: Reduction of intraocular pressure in ocular hypertensive NEE mouse harboring Sh3pxd2b deletion mutant at 0.2% administered topically to eye after 6 hrs by tonometry. Format: functional. The method in brief:
(§3)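 Ocular hypertensive NEE mice (1 bp deletion in Sh3pxd2b) received topical 0.2% compound alone. IOP change from baseline (time 0) was measured at 1, 6 and 12 h; paired t-tests.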

For data set [22], the system named is Mus musculus. The data set is described as follows: Potentiation of […] WIN55212-2-induced reduction in intraocular pressure in ocular normotensive C57BL/6J mouse assessed as change in IOP at 0.2% administered topically to eye measured after 6 hrs by tonometry. Format: functional.
Data set [23] deals with Mus musculus. Description: Reduction of intraocular pressure in ocular hypertensive NEE mouse harboring Sh3pxd2b deletion mutant at 0.2% administered topically to eye after 12 hrs by tonometry. The class given is functional, organism-based. The method in brief:
as §3

The conditions of data set [24]: buffer, pH 7.4, 2 h.
In data set [25] the target is Cannabinoid receptor 1 (Mus musculus) (UniProt P47746). Description: Positive allosteric modulation activity at CB1 receptor in C57BL/6 mouse hippocampal neurons assessed as increase in depolarization-induced suppression of excitation at 1 uM at -70 mV holding potential by whole cell patch clamp assay.
The test system of data set [26] is Mus musculus. The data set is described as follows: Potentiation of […] WIN55212-2-induced reduction in intraocular pressure in ocular normotensive C57BL/6J mouse assessed as change in IOP at 0.2% administered topically to eye measured after 1 hr by tonometry. Format: functional.
Data set [27] concerns Mus musculus. Description: Reduction of intraocular pressure in ocular hypertensive NEE mouse harboring Sh3pxd2b deletion mutant at 0.2% administered topically to eye after 1 hr by tonometry. The class given is functional. In short, it runs like this: as §3
Data set [28] can be described thus: Toxicity in C57BL/6 mouse assessed as catalepsy at 0.1 to 10 mg/kg, ip after 5 mins by bar holding assay. The conditions noted are these: in vivo. The class given is organism-based. In short, it runs like this: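 Male C57BL/6 mice were given 0.1 – 10 mg/kg compound or vehicle (1:1:18 ethanol:cremaphor:saline). Catalepsy was assessed at 5 min as % MPE with a 60 sec maximum. n = 5–6.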

The source made the active and inactive calls. The calls are words filed in the database; no cut-off is given here. Some results are limits rather than exact numbers.

T1 sequence (P21554 whole entry): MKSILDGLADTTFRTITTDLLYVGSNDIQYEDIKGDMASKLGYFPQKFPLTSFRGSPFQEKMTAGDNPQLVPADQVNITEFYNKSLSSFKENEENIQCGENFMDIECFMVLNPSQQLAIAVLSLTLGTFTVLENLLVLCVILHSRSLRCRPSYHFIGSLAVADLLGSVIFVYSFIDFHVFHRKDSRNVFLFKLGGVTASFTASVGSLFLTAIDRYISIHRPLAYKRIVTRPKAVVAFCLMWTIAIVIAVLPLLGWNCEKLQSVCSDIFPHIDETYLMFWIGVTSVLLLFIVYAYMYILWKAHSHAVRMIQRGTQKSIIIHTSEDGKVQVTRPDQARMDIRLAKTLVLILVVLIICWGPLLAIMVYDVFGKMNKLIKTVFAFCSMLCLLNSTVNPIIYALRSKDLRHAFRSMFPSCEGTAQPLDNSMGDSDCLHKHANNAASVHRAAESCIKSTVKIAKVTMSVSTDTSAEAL
Cannabinoid receptor 1 (Rattus norvegicus), sequence (P20272 whole entry): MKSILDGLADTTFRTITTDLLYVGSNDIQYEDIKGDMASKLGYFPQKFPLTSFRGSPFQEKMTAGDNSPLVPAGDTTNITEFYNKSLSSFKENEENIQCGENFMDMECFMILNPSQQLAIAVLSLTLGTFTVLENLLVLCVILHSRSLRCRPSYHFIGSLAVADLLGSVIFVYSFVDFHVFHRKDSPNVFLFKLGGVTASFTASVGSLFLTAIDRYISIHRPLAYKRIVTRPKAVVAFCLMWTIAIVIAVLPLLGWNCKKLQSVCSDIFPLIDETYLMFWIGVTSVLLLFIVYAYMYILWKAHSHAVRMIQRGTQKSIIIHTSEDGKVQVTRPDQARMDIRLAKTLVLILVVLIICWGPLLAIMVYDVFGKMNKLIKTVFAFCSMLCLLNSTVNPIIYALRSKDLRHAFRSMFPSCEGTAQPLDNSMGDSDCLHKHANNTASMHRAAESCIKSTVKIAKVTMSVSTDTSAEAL
Cannabinoid receptor 1 (Mus musculus), sequence (P47746 whole entry): as the sequence (P20272 whole entry) above, with E95D counted along it

For `O=[N+]([O-])CC(c1ccccc1)c1c(-c2ccccc2)[nH]c2ccccc12` (racemic), the Activity entry in data set [1] and in data set [4] was “Dose-dependent effect” in each case. Besides, the Emin on Cannabinoid receptor 1 [2] came out at 1.8%; on Cannabinoid receptor 1 [6] it was 21%. Further, the Emax at Cannabinoid receptor 1 [3] turned out to be 72%; on Cannabinoid receptor 1 [5], 28%; on Cannabinoid receptor 1 [7], 46%; at Cannabinoid receptor 1 [8], 27%.
As to `CCCCCCC(C)(C)c1ccc([C@@H]2C[C@H](O)CC[C@H]2CCCO)c(O)c1`, in data set [9], the Emin is 29%.
With `O=[N+]([O-])CC(c1ccccn1)c1c(-c2ccccc2)[nH]c2ccccc12` (centres undefined), the concentration for a half-maximal effect (EC50) on Cannabinoid receptor 1 [10] is 0.26 µM; at Cannabinoid receptor 1 [13] it was over 10 µM. For the same compound, the Emax at Cannabinoid receptor 1 [11] was 130%; at Cannabinoid receptor 1 [7] it was 5.8%. Moreover, the Therm_solubility in data set [12] amounted to 2.8 µM.
The corresponding values for `O=[N+]([O-])CC(c1cccnc1)c1c(-c2ccccc2)[nH]c2ccccc12` (centres undefined) are 3.1 µM, over 10 µM, 170%, -8.1% and 1.1 µM.
As to `O=[N+]([O-])CC(c1ccccc1)c1c(-c2ccccc2)[nH]c2ncccc12` (centres undefined), the figures for the EC50 on Cannabinoid receptor 1 [10] and at Cannabinoid receptor 1 [13] were 1.1 µM and over 10 µM, respectively. Also, the values for the Emax on Cannabinoid receptor 1 [11] and at Cannabinoid receptor 1 [7] were 39% and 7%, respectively. Moreover, the Therm_solubility in data set [12] was 159 µM.
Taken in the same sequence, the figures for `O=[N+]([O-])CC(c1ccccc1)c1c(-c2ccccc2)[nH]c2ccncc12` (centres undefined) were over 10 µM, over 10 µM, 4%, 2.8% and 23.6 µM.
For `O=[N+]([O-])CC(c1ncccc1F)c1c(-c2ccccc2)[nH]c2ccccc12` (centres undefined), the Activity entry in [14] was “Non-Toxic”; in the data set with Mus musculus [17], 0.1 mmHg; with Mus musculus [21], 3.6 mmHg; in the data set on Mus musculus [22] it was -0.6 mmHg; in the data set with Mus musculus [26], -0.7 mmHg; in the data set on Mus musculus [27], 2.5 mmHg. Further, the Activity result in [28] is given as “Non-Toxic”. For the same compound, in the data set with Mus musculus [15], the result was inactive. Further, the figures for the CLH in data set [16] and in data set [19] were 84.5 µL/min and 556 µL/min, respectively. For the same compound, the t1/2 in data set [18] turned out to be 4.08 min; in data set [20] it was 27.4 min. The inhibition result in the data set with Mus musculus [23] is “inactive”. The same compound came in with a Kinetic_solubility in data set [24] of 3.13 µM. Besides, the outcome in data set [25] was Active.
In the case of `O=[N+]([O-])CC(c1ccccc1)c1c(-c2cccnc2)[nH]c2ccccc12` (centres undefined), the EC50 on Cannabinoid receptor 1 [10] was 1.1 µM; at Cannabinoid receptor 1 [13] it was over 10 µM. Also, the values for the Emax at Cannabinoid receptor 1 [11] and on Cannabinoid receptor 1 [7] were 150% and 9.2%, respectively. The compound further gave a Therm_solubility in data set [12] of 4.9 µM.
Taken in the same sequence, the figures for `O=[N+]([O-])CC(c1ccccc1)c1c(-c2ccccc2)[nH]c2cnccc12` (centres undefined) were 0.45 µM, over 10 µM, 5.2%, 5.1% and 6.8 µM.
Taken in the same sequence, the figures for `O=[N+]([O-])CC(c1ccccc1)c1c(-c2ccccc2)[nH]c2cccnc12` (centres undefined) were over 10 µM, 1.6 µM, 81%, 30% and 11.2 µM.
